Legend:
Hepatocyte [1] = experiment: Drug level in rat hepatocytes treated with at 100 uM MFA by LC-MS/MS analysis in presence of 1000 uM Lauric acid (reference value: 619 +/-158); format: ADME, cell-based
Summary of the method: (§1)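 Rat hepatocytes (2 million cells/ml, 0.5 ml) with 100 µM MFA for 10 min, with or without 1000 µM (−)-borneol (glucuronidation inhibitor; DMSO stock, 0.1% v/v final in controls) or 1000 µM lauric acid (acyl-CoA formation inhibitor; aqueous stock, pH 7). Triplicate incubations; LC-MS/MS MRM; results given as nM and as % of control, mean ± S.D.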

Hepatocyte [2] = experiment: Drug level in rat hepatocytes treated with 100 uM MFA after 60 mins; format: ADME, cell-based; conditions: 1 h
Summary of the method: (§2)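 Rat hepatocytes at 2 million viable cells/ml in William's E (pH 7.4) at 37°C under 95% O2/5% CO2, with 100 µM MFA for up to 60 min. Quench times 0–60 min; n=3 incubations per point across three separate studies. Acyl-SG and glucuronide quenched with acidic acetonitrile plus CBZ; acyl-CoA quenched with acetonitrile plus CBZ, then hexane extraction. Positive-ion LC-MS/MS MRM; quantified from analyte/CBZ standard curves.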

Hepatocyte [3] = experiment: Drug level in rat hepatocytes treated with at 100 uM MFA by LC-MS/MS analysis in presence of 1000 uM (-)-borneol (reference value: 619 +/-158); format: ADME, cell-based; summary of the method: as §1
Hepatocyte [4] = experiment: Drug level in rat hepatocytes treated with 62.5 uM MFA by LC-MS/MS analysis; format: ADME, cell-based
Summary of the method: (§3)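 Rat hepatocytes (2 million cells/ml, William's E pH 7.4, 37°C, 95% O2/5% CO2) incubated 10 min with MFA at 0.8–500 µM (11 levels). Quenched and processed for LC-MS/MS MRM of the acyl-SG, acyl glucuronide and acyl-CoA derivatives. Three separate experiments, n=3 incubations per concentration; mean ± S.D.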

Hepatocyte [5] = experiment: Drug level in rat hepatocytes treated with 500 uM MFA by LC-MS/MS analysis; format: ADME, cell-based; summary of the method: as §3
[6] = Drug level in Sprague-Dawley rat bile treated with 100 mg/kg, ip MFA after 6 hrs by LC-MS/MS analysis; format: ADME, organism-based; set-up: dose 100 mg/kg, route intraperitoneal; conditions: in vivo
Summary of the method: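 Male Sprague-Dawley rats (300–330 g, n=3) with bile-duct cannulas, housed in metabolic cages; MFA 100 mg/kg i.p. in water, pH 7.0. Artificial bile-salt supplement infused via duodenal cannula at 1 ml/h. Bile collected over 6 h into phosphoric acid on wet ice, centrifuged, and the supernatant quantified by LC-MS/MS against a linear standard curve of analyte/CBZ peak-area ratios.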

[7] = Half life in rat hepatocytes at 1 uM; format: ADME, cell-based, Hepatocyte
Summary of the method: (§4)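 Authentic acyl-SG thioesters or acyl glucuronide (1 µM) incubated with rat hepatocytes (2 million cells/ml). Quenched at 0–30 min and analysed by LC-MS/MS for % remaining; average of two incubations per time point; half-life derived from the decline.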

[8] = Half life in potassium phosphate buffer at 1 uM at pH 7.4 at 37 degC; format: physicochemical
Summary of the method: (§5)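 Acyl-CoA and acyl glucuronide (1 µM, separate incubations) in 0.1 M potassium phosphate, pH 7.4, 37°C, without GSH. Quenched at 0, 5, 8 and 15 h, n=3 per time point; % remaining determined by LC-MS/MS.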

Hepatocyte [9] = experiment: Drug level in single-donor human hepatocytes in suspension treated with 100 uM MFA at 60 mins incubation; conditions: 1 h
Hepatocyte [10] = experiment: Retention time in rat hepatocytes treated with 100 uM MFA by positive ion LC-MS/MS analysis; format: ADME, cell-based; summary of the method: as §2
Hepatocyte [11] = experiment: Drug level in cryopreserved human hepatocytes treated with 100 uM MFA at 10 mins incubation; format: ADME, cell-based
Summary of the method: (§6)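 Human hepatocytes, either cryopreserved 20-donor pooled or a single-donor suspension, thawed or warmed at 37°C, washed in William's E (pH 7.4, 4 mM L-glutamate). Cells at 2 million viable/ml, >95% trypan-blue viability. Incubated with 100 µM MFA at 37°C under 95% O2/5% CO2 with orbital shaking, n=3 per time point. Quench: acetonitrile/3% formic acid with CBZ internal standard; LC-MS/MS MRM.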

[12] = Drug metabolism in rat hepatocytes assessed as MFA-SCoA by LC-MS/MS analysis; format: ADME, cell-based, Hepatocyte; summary of the method: as §3
[13] = Drug metabolism in human hepatocytes assessed as MFA-SCoA at 100 uM by reverse phase LC-MS/MS analysis; format: ADME, cell-based, Hepatocyte
Summary of the method: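 MFA 100 µM with human hepatocytes (2 million viable cells/ml, William's E pH 7.4, 37°C, 95% O2/5% CO2). For the acyl-CoA thioester, quench was acetonitrile without formic acid plus CBZ, followed by hexane extraction. The aqueous layer was analysed by positive-ion LC-MS/MS MRM (m/z 991→224 and 484).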

[14] = Drug metabolism in rat hepatocytes assessed as MFA-SCoA at 100 uM by reverse phase LC-MS/MS analysis; format: ADME, cell-based, Hepatocyte; summary of the method: as §2
[15] = Drug metabolism in rat hepatocytes assessed as acyl migration isomers at 100 uM by positive ion LC-MS/MS analysis; format: ADME, cell-based, Hepatocyte
[16] = Drug metabolism in rat hepatocytes assessed as I-SG thioester at 100 uM at 10 mins incubation by LC-MS/MS analysis; format: ADME, cell-based, Hepatocyte
Summary of the method: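 Rat hepatocytes (2 million cells/ml, William's E pH 7.4, 37°C, 95% O2/5% CO2) incubated with (R)-ibuprofen 100 µM for 10 min, n=3. Quenched with acetonitrile/3% formic acid containing CBZ. The acyl-SG thioester was quantified by LC-MS/MS against a linear acyl-SG/CBZ peak-area-ratio standard curve.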

[17] = Drug metabolism in human hepatocytes assessed as MFA-SG at 100 uM by sensitive LC-MS/MS MRM analysis; format: ADME, cell-based, Hepatocyte; summary of the method: as §6
[18] = Drug metabolism in rat hepatocytes assessed as MFA-SG at 100 uM by sensitive LC-MS/MS MRM analysis; format: ADME, cell-based, Hepatocyte; summary of the method: as §2
[19] = Drug metabolism in rat hepatocytes assessed as MFA-1-beta-O-G at 100 uM by positive ion LC-MS/MS analysis; format: ADME, cell-based, Hepatocyte; summary of the method: as §2
[20] = Half life in rat hepatocytes; format: ADME, cell-based, Hepatocyte; summary of the method: as §4
[21] = Increase in drug level in phosphate buffer treated with 1 uM MFA-SCoA at pH 7.4 at 37 degC in presence of GSH/rat liver GST after 60 mins
Summary of the method: (§7)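 Acyl-CoA or acyl glucuronide (1 µM) with 10 mM GSH in 0.1 M potassium phosphate, pH 7.4, 37°C, additionally fortified with rat liver GST (3 units/ml). Up to 60 min; acyl-SG formation measured by LC-MS/MS and compared with incubations lacking GST.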

Hepatocyte [22] = experiment: Drug level in rat hepatocytes treated with at 100 uM MFA by LC-MS/MS analysis in presence of 1000 uM (-)-borneol (reference value: 334 +/- 76); format: ADME, cell-based; summary of the method: as §1
Hepatocyte [23] = experiment: Drug level in human hepatocytes treated with 100 uM MFA by sensitive LC-MS/MS MRM analysis; format: ADME, cell-based; summary of the method: as §6
[24] = Drug level in phosphate buffer treated with 1 uM MFA-1-beta-O-G at pH 7.4 at 37 degC in presence of GSH after 60 mins; format: physicochemical; conditions: pH 7.4, 1 h
Summary of the method: (§8)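 Acyl-CoA or acyl glucuronide (1 µM) in 0.1 M potassium phosphate, pH 7.4, 37°C, with 10 mM GSH, n=3. Quenched at 0, 15, 30, 45 and 60 min with acetonitrile/3% formic acid containing 1 µM CBZ. The acyl-SG product was measured by LC-MS/MS; mean ± S.D.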

[25] = Increase in drug level in phosphate buffer treated with 1 uM MFA-1-beta-O-G at pH 7.4 at 37 degC in presence of GSH/rat liver GST after 60 mins; summary of the method: as §7
Hepatocyte [26] = experiment: Drug level in rat hepatocytes treated with 100 uM MFA by reverse phase LC-MS/MS analysis; format: ADME, cell-based; summary of the method: as §2
Hepatocyte [27] = experiment: Drug level in rat hepatocytes treated with at 100 uM MFA by LC-MS/MS analysis in presence of 1000 uM Lauric acid (reference value: 334 +/- 76); format: ADME, cell-based; summary of the method: as §1
[28] = Drug level in phosphate buffer treated with 1 uM MFA SCoA at pH 7.4 at 37 degC in presence of GSH after 60 mins; format: physicochemical; conditions: pH 7.4, 1 h; summary of the method: as §8
Hepatocyte [29] = experiment: Drug level in rat hepatocytes treated with at 100 uM MFA by LC-MS/MS analysis in presence of 1000 uM (-)-borneol (reference value: 9.1 +/- 4.5); format: ADME, cell-based; summary of the method: as §1
[30] = Stability in potassium phosphate buffer at 1 uM at pH 7.4 at 37 degC; format: physicochemical; conditions: pH 7.4, 1 µM; summary of the method: as §5
Hepatocyte [31] = experiment: Drug level in rat hepatocytes treated with 15.6 uM MFA by LC-MS/MS analysis; format: ADME, cell-based; summary of the method: as §3
Hepatocyte [32] = experiment: Drug level in rat hepatocytes treated with at 100 uM MFA by LC-MS/MS analysis in presence of 1000 uM Lauric acid (reference value: 9.1 +/- 4.5); format: ADME, cell-based; summary of the method: as §1
[33] = Drug level in phosphate buffer treated with 1 uM I-SCoA at pH 7.4 at 37 degC in presence of GSH after 60 mins; format: physicochemical; conditions: pH 7.4, 1 h; summary of the method: as §8
GST = experiment: (§9) Stability in rat liver GST assessed as degradation at 1 uM after 30 mins relative to control; format: ADME, tissue-based; conditions: rat liver GST
Summary of the method: (§10)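 Acyl-SG thioesters (1 µM) in 0.1 M phosphate buffer, pH 7.4, 37°C (0.2 ml), with or without rat liver GST at 3 units/ml. Duplicates per time point, quenched at 0–60 min with acidic acetonitrile plus CBZ and analysed directly by LC-MS/MS. Degradation at 30 min expressed relative to the no-GST control.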

[34] = as §9; format: ADME, tissue-based; conditions: 0.5 h, 1 µM; summary of the method: as §10

Cc1cccc(Nc2ccccc2C(=O)O[C@@H]2O[C@H](C(=O)O)[C@@H](O)[C@H](O)[C@H]2O)c1C
Drug metabolism (Hepatocyte [1]): 198 nM
Drug metabolism (Hepatocyte [2]): 1560 nM
Drug metabolism (Hepatocyte [3]): 55.1 nM
Drug metabolism (Hepatocyte [4]): 700 nM
Drug metabolism (Hepatocyte [5]): 460 nM
Drug uptake [6]: 2000 µg
half-life at 1 µM [7]: > 60 min
half-life at 1 µM [8]: 990 min
Drug metabolism (Hepatocyte [9]): 18.6 µM
Retention_time (Hepatocyte [10]): 11 min
Drug metabolism (Hepatocyte [11]): 3.5 µM

Cc1cccc(Nc2ccccc2C(=O)O)c1C [MEFENAMIC ACID]
Drug metabolism [12]: Dose-dependent effect
Drug uptake [6]: 4 µg
Drug metabolism [13]: metabolite_not_detected
Drug metabolism [14]: metabolite_detected
Drug metabolism [15]: metabolite_not_detected
Drug metabolism [16]: 3 nM
Drug metabolism [17]: metabolite_detected
Drug metabolism [18]: metabolite_detected
Drug metabolism [19]: metabolite_detected

Cc1cc(CC(=O)SC[C@H](NC(=O)CC[C@H](N)C(=O)O)C(=O)NCC(=O)O)n(C)c1C(=O)c1ccc(Cl)cc1
half-life [20]: 0.8 min

Cc1cccc(Nc2ccccc2C(=O)SC[C@H](NC(=O)CC[C@H](N)C(=O)O)C(=O)NCC(=O)O)c1C
fold change (FC) [21]: 1.3
Drug metabolism (Hepatocyte [22]): 387 nM
Drug metabolism (Hepatocyte [2]): 50 nM
Drug metabolism (Hepatocyte [23]): metabolite_detected
Drug metabolism [24]: 2.7 nM
fold change (FC) [25]: 6
Drug metabolism (Hepatocyte [26]): metabolite_detected
Drug metabolism (Hepatocyte [5]): 230 nM
Drug uptake [6]: 17.4 µg
Drug metabolism (Hepatocyte [27]): 113 nM
Drug metabolism (Hepatocyte [11]): 0.001 µM
Drug metabolism [28]: 208 nM

Cc1cccc(Nc2ccccc2C(=O)SCCNC(=O)CCNC(=O)C(O)C(C)(C)COP(=O)(O)OP(=O)(O)OC[C@H]2O[C@@H](n3cnc4c(N)ncnc43)[C@H](O)[C@@H]2OP(=O)(O)O)c1C (some centres undefined)
Drug metabolism (Hepatocyte [29]): 8.8 nM
Stability [30]: Stable
Drug metabolism (Hepatocyte [26]): metabolite_detected
Drug metabolism (Hepatocyte [31]): 6 nM
Drug metabolism (Hepatocyte [32]): 3.8 nM

CC(C)Cc1ccc(C(C)C(=O)SC[C@H](NC(=O)CC[C@H](N)C(=O)O)C(=O)NCC(=O)O)cc1 (some centres undefined)
half-life [20]: 4 min
Drug metabolism [33]: 440 nM
metabolised at 0.5 h, 1 µM (GST): 11%
Drug metabolism [28]: 440 nM

N[C@@H](CCC(=O)N[C@@H](CSC(=O)Cc1ccccc1Nc1c(Cl)cccc1Cl)C(=O)NCC(=O)O)C(=O)O
half-life [20]: 1 min
Stability [34]: Unstable
